Assay results reported in ChEMBL document CHEMBL1921704, “Discovery of N-aryl-2-acylindole human glucagon receptor antagonists” (Bioorg Med Chem Lett, 2011).

Key:
Glucagon receptor [1] = molecular target: T1, Glucagon receptor (Homo sapiens, UniProt P47871); assay: Displacement of [125I]-glucagon from human glucagon receptor expressed in CHO cells after 4 to 12 hrs by scintillation proximity assay; format: cell-based
Procedure, shortened: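 Scintillation proximity assay on membranes from CHO cells expressing hGCGR, measuring inhibition of ¹²⁵I-labelled glucagon binding. IC50 reported as the average rounded to two significant figures, with standard error of the mean when more than one measurement was made.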

Glucagon receptor [2] = molecular target: T1, Glucagon receptor; assay: Antagonist activity at human glucagon receptor expressed in CHO cells assessed as inhibition of forskolin/glucagon-induced cAMP production preincubated for 30 mins before glucagon challenge measured after 30 mins using [125I]-cAMP by liquid scintillation counting; format: functional, cell-based
Procedure, shortened: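 Glucagon-induced cAMP production measured in CHO cells transfected with hGCGR. IC50 reported as the average rounded to two significant figures, with SEM when measured more than once.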

[3] = Oral bioavailability in rat at 2 mg/kg; format: ADME, organism-based; details: in vivo
Procedure, shortened: (§1)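 Rat PK with dosing at 1 mg/kg IV and 2 mg/kg PO, vehicle DMSO/water/PEG400 15:35:55. Parameters were plasma clearance, Vd, t1/2, dose-normalised PO AUC and Cmax, and %F.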

[4] = Volume of distribution in rat at 1 mg/kg, iv and 2 mg/kg, po; format: ADME, organism-based; details: in vivo; procedure, shortened: as §1
[5] = Plasma clearance in rat at 1 mg/kg, iv and 2 mg/kg, po; format: ADME, organism-based; procedure, shortened: as §1
Rattus norvegicus [6] = assay: Dose normalised Cmax in rat at 1 mg/kg, iv and 2 mg/kg, po; format: ADME, organism-based; details: in vivo; procedure, shortened: as §1
[7] = Half life in rat at 1 mg/kg, iv and 2 mg/kg, po; format: ADME, organism-based; details: in vivo; procedure, shortened: as §1
Rattus norvegicus [8] = assay: Dose normalised AUC in rat at 2 mg/kg, po; format: ADME, organism-based; parameters: dose 2 mg/kg, route oral; details: in vivo; procedure, shortened: as §1

T1 sequence (P47871 whole entry): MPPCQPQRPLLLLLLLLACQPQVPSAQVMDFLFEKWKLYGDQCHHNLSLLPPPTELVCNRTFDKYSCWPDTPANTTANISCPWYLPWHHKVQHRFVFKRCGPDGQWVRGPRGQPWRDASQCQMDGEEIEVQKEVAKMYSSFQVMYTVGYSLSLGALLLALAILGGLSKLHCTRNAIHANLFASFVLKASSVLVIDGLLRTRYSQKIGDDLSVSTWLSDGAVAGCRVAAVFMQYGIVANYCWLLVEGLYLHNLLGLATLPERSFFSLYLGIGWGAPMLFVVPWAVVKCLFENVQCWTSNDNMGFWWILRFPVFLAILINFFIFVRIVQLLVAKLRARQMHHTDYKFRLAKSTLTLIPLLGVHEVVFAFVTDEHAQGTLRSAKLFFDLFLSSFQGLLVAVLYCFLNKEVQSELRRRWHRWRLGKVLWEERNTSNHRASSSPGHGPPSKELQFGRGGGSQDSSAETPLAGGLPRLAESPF

| SMILES | IC50 (Glucagon receptor [1]) [nM] | IC50 (Glucagon receptor [2]) [nM] | other results |
| --- | --- | --- | --- |
| CCC[C@@H](Cc1ccc(C(=O)NCCC(=O)O)cc1)C(=O)c1cc2cc(Cl)ccc2n1-c1cccc(C(F)(F)F)c1 | 17 | 55 | bioavailability [3]: 42%; Vd [4]: 1.5 L/kg; clearance [5]: 14.2 mL/min/kg; Cmax/dose (Rattus norvegicus [6]): 250 nM; half-life [7]: 1.7 h; AUC/dose (Rattus norvegicus [8]): 0.85 µM·h |
| CCCCC[C@@H](Cc1ccc(C(=O)NCCC(=O)O)cc1)C(=O)c1cc2cc(C)ccc2n1-c1cccc(C(F)(F)F)c1 | 12 | 24 |  |
| CCCC(Cc1ccc(C(=O)NCCC(=O)O)cc1)C(=O)c1cc2cc(Cl)ccc2n1-c1ccc(OC(F)(F)F)cc1 (single isomer, unassigned) | 28 | 45 |  |
| CCCC(Cc1ccc(C(=O)NCCC(=O)O)cc1)C(=O)c1cc2cc(Cl)ccc2n1-c1cccc(F)c1 (single isomer, unassigned) | 47 | 150 |  |
| CCC[C@H](Cc1ccc(C(=O)NCCC(=O)O)cc1)C(=O)c1cc2cc(Cl)ccc2n1-c1cccc(C(F)(F)F)n1 | 450 |  |  |
| CCCC(Cc1ccc(C(=O)NCCC(=O)O)cc1)C(=O)c1cc2cc(Cl)ccc2n1-c1ccc(C(F)(F)F)cc1 (single isomer, unassigned) | 31 | 30 |  |
| CCCC(Cc1ccc(C(=O)NCCC(=O)O)cc1)C(=O)c1cc2cc(Cl)ccc2n1-c1ccc2cc(OC)ccc2c1 (single isomer, unassigned) | 34 | 95 |  |
| CCCC(Cc1ccc(C(=O)NCCC(=O)O)cc1)C(=O)c1cc2cc(Cl)ccc2n1-c1ccc(Cl)cc1 (single isomer, unassigned) | 32 | 100 |  |
| CCCC(Cc1ccc(C(=O)NCCC(=O)O)cc1)C(=O)c1cc2cc(Cl)ccc2n1-c1ccc2c(c1)OCCO2 (single isomer, unassigned) | 28 | 49 |  |

Second part, led by results:

| IC50 (Glucagon receptor [1]) [nM] | IC50 (Glucagon receptor [2]) [nM] | SMILES | other results |
| --- | --- | --- | --- |
| 58 | 718 | CCCC(Cc1ccc(C(=O)NCCC(=O)O)cc1)C(=O)c1cc2cc(Cl)ccc2n1-c1cnc2ccccc2c1 (single isomer, unassigned) |  |
| 10 | 20 | CCCCC[C@@H](Cc1ccc(C(=O)NCCC(=O)O)cc1)C(=O)c1cc2cc(F)ccc2n1-c1cccc(C(F)(F)F)c1 |  |
| 26 | 35 | CCCCC[C@@H](Cc1ccc(C(=O)NCCC(=O)O)cc1)C(=O)c1cc2cc(OC)ccc2n1-c1cccc(C(F)(F)F)c1 |  |
| 23 | 39 | CCCC(Cc1ccc(C(=O)NCCC(=O)O)cc1)C(=O)c1cc2cc(Cl)ccc2n1-c1ccc(OC)c(C(F)(F)F)c1 (single isomer, unassigned) |  |
| 110 |  | CCCC(Cc1ccc(C(=O)NCCC(=O)O)cc1)C(=O)c1cc2cc(Cl)ccc2n1-c1cc(Cl)cc(Cl)c1 (single isomer, unassigned) |  |
